The text below walks through data of ChEMBL document CHEMBL4350954, “Identification of Thienopyrimidine Scaffold as an Inhibitor of the ABC Transport Protein ABCC1 (MRP1) and Related Transporters Using a Combined Virtual Screening Approach” (J Med Chem, 2019).

Holding throughout (format): cell-based
One series concerns the target T1, ABCG2 (BCRP) (Homo sapiens, UniProt Q9UNQ0).
T1 sequence (Q9UNQ0 whole entry): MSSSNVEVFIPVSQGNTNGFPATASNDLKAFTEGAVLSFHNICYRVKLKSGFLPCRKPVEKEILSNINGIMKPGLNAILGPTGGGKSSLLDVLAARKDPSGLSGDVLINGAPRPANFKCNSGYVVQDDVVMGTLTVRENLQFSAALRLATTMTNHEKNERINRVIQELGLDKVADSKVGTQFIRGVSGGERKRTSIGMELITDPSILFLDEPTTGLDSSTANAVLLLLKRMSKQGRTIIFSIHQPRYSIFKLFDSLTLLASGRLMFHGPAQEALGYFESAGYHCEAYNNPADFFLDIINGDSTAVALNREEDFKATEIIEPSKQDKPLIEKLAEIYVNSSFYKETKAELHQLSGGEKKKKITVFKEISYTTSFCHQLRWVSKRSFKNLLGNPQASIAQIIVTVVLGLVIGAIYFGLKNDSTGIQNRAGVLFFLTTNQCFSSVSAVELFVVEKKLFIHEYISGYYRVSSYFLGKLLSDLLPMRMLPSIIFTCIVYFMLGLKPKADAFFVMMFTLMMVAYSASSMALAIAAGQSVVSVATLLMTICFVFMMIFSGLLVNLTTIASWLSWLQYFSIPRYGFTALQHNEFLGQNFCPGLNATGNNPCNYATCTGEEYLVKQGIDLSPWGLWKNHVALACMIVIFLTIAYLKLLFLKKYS
Put plainly: Inhibition of ABCG2 (unknown origin) expressed in MDCK2 cells co-expressing BCRP (unknown origin) assessed as effect on pheophorbide A accumulation at 10 uM pre-incubated for 20 mins followed by pheophorbide A addition and measured after 120 mins by flow cytometric analysis relative to Ko143. As to conditions: probe pheophorbide A. In short, it runs like this:
(§1)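 Pheophorbide A accumulation assay in ABCG2-transfected MDCK II BCRP cells. Ko143 at 10 µM set 100% and no compound set 0%. Screening was at 10 µM; compounds reaching >20% (+SEM) got IC50 curves constrained to the Ko143 maximum at 10 µM. Values are reported as mean ± SEM.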

Series [1] deals with T2, Broad substrate specificity ATP-binding cassette transporter ABCG2 (Homo sapiens, UniProt Q9UNQ0).
T2 sequence (Q9UNQ0 whole entry): T1 sequence (Q9UNQ0 whole entry)
The experiment in a line: Inhibition of ABCG2 (unknown origin) expressed in MDCK2 cells co-expressing BCRP (unknown origin) assessed as effect on pheophorbide A accumulation pre-incubated for 20 mins followed by pheophorbide A addition and measured after 120 mins by flow cytometric analysis. In short, it runs like this: as §1
(A flow cytometer gives signals particle by particle.)

The target in series [2] is T3, Multidrug resistance-associated protein 1 (Homo sapiens, UniProt P33527). Put plainly: Inhibition of MRP1 in human COR-L23/R cells assessed reduction in tritiated daunomycin efflux incubated for 2 hrs by radioactivity-based assay.
T3 sequence (P33527 whole entry): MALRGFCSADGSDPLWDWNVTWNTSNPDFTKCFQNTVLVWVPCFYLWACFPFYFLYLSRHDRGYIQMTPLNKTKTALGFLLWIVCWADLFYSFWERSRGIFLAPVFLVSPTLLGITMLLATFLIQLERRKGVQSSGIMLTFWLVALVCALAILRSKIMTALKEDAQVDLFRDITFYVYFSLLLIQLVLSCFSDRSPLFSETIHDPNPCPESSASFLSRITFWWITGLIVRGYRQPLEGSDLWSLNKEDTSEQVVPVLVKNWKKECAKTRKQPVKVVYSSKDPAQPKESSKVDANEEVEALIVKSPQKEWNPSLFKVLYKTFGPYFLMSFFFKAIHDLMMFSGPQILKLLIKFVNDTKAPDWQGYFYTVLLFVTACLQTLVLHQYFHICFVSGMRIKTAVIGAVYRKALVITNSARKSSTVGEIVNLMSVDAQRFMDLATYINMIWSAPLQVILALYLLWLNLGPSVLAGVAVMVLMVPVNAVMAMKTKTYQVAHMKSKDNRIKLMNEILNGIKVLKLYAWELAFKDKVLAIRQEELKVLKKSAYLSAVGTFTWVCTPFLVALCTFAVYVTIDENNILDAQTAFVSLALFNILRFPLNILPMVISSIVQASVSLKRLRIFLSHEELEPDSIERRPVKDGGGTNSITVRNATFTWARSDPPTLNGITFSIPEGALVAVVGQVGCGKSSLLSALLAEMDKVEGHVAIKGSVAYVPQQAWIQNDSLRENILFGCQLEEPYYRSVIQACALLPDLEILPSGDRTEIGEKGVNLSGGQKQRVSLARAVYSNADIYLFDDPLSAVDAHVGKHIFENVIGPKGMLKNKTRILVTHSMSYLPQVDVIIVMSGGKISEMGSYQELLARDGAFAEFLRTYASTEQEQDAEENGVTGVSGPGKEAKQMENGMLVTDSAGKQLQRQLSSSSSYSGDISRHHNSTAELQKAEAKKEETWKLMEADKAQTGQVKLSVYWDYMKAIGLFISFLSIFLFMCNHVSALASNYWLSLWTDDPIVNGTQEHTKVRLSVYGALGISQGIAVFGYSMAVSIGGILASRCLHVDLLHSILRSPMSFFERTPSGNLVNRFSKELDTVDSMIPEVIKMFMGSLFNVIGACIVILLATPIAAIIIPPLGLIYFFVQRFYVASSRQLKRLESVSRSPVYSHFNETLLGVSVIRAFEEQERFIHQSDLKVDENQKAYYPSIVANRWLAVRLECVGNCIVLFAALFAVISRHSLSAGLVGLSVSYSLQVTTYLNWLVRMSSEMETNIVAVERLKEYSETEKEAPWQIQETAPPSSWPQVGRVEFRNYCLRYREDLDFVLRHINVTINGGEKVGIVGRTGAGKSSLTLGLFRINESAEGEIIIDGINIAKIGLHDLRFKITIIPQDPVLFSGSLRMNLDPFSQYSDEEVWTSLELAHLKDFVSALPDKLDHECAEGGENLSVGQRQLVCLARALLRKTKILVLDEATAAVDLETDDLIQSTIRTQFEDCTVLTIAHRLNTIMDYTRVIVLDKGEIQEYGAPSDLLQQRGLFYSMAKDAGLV
Series [3] addresses T3, Multidrug resistance-associated protein 1. Put plainly: Inhibition of ABCC1 in human H69AR cells preincubated for 30 mins followed by calcein-AM addition measured at 60 secs time interval by fluorescence assay. In short, it runs like this:
(§2)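 Calcein AM accumulation assay in H69AR small-cell lung cancer cells, which express only ABCC1. Inhibited efflux lets calcein AM build up intracellularly, where esterases cleave it to fluorescent calcein. The screen used 10 µM, scaled to a standard ABCC1 inhibitor at 10 µM as 100%. Hits reaching ≥20% inhibition (+SEM) went on to IC50 curves, constrained to that 100% maximum. Values are means of ≥3 independent experiments in duplicate ± SEM.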

A further series deals with ABCC1 (MRP1) (Homo sapiens, UniProt P33527). The experiment in a line: Inhibition of ABCC1 in human H69AR cells at 10 uM preincubated for 30 mins followed by calcein-AM addition measured at 60 secs time interval by fluorescence assay relative to control. As to conditions: probe calcein-AM. In short, it runs like this:
as §2

The target in a further series is ABCB1 (P-gp) (Homo sapiens, UniProt P08183). Put plainly: Inhibition of ABCB1 in human A2780/ADR cells at 10 uM preincubated for 30 mins followed by calcein AM addition and measured at 60 secs time interval by fluorescence assay relative to cyclosporine A. As to conditions: probe calcein AM.
Sequence of ABCB1 (P-gp) (P08183 whole entry): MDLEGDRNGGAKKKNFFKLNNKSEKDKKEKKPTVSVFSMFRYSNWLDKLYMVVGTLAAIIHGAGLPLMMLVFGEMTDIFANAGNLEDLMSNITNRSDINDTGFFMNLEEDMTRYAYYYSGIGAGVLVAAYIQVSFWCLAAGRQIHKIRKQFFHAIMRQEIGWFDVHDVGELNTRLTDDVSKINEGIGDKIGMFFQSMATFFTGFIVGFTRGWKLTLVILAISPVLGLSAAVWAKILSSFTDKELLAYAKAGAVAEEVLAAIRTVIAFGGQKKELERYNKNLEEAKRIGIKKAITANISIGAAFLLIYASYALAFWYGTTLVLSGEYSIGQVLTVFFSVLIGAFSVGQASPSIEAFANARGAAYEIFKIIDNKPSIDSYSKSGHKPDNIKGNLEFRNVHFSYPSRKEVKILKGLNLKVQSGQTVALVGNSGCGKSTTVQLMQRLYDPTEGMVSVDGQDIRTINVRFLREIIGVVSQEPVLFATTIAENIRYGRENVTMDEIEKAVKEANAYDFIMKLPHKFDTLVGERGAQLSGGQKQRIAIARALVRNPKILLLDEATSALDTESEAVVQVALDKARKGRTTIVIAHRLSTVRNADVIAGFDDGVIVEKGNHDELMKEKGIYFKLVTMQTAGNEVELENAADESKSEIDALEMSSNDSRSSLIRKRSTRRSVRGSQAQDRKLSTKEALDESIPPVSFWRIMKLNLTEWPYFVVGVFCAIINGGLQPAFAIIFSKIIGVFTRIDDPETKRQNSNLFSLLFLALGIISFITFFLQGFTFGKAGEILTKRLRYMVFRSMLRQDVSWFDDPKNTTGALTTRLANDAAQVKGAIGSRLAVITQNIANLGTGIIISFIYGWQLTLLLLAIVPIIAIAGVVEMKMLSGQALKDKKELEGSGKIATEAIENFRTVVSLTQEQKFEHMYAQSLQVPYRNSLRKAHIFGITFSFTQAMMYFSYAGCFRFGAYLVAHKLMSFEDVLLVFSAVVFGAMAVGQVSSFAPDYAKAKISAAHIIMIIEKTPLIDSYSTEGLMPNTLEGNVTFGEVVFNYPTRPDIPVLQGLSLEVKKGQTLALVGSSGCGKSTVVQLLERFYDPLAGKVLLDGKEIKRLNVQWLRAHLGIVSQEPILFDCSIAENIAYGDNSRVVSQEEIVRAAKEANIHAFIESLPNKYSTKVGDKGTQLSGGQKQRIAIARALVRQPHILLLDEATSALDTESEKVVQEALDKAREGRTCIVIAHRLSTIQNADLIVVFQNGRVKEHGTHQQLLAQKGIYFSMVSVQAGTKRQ
Series [4] has as its target ATP-dependent translocase ABCB1 (Homo sapiens, UniProt P08183). Put plainly: Inhibition of ABCB1 in human A2780/ADR cells preincubated for 30 mins followed by calcein AM addition and measured at 60 secs time interval by fluorescence assay.

Sequence of ABCC1 (MRP1) (P33527 whole entry): as the sequence (P33527 whole entry) above
Sequence of ATP-dependent translocase ABCB1 (P08183 whole entry): as the sequence (P08183 whole entry) above

Take `N#Cc1ccc(CN2CCN(C(=O)c3cn(Cc4ccccc4)nc3-c3cccnc3)CC2)cc1`: on ABCG2 (BCRP), the inhibition at 2 h, 10 µM was ≥ 20%. In addition, the IC50 in series [1] amounted to 15.4 µM.

As for `CCOC(=O)Cn1c2cccc(C(N)=O)c2c2ncnc(N3CCN(CCc4ccc(F)c(F)c4)CC3)c21`, in series [2], the IC50 is 0.122 µM.

For the molecule `Cc1nc2cc(NC(=O)C3CCCN(c4cc(-n5cccn5)ncn4)C3)ccc2s1` (stereo not drawn), on ABCG2 (BCRP), the inhibition at 2 h, 10 µM was ≥ 20%. Further, the values for the IC50 in series [3], in series [4] and in series [1] were 22.7 µM, 4.83 µM and 1.39 µM, respectively. Further, the inhibition at 1 min, 10 µM on ABCC1 (MRP1) and at ABCB1 (P-gp) was ≥ 20% each time.

For `Cc1ccccc1-n1nnnc1SCC(=O)N1CCN(Cc2ccccc2)CC1`, the inhibition at 1 min, 10 µM at ABCB1 (P-gp) is ≥ 20%. The IC50 in series [4] was 26.4 µM.

As for `O=C(CSc1nnc(-c2ccc(F)cc2)o1)N1CCN(Cc2ccc3c(c2)CCO3)CC1`, the inhibition at 2 h, 10 µM on ABCG2 (BCRP) is ≥ 20%. Also, on ABCB1 (P-gp), the inhibition at 1 min, 10 µM is ≥ 20%. Also, the half-maximal inhibitory concentration (IC50) in series [4] was 31 µM; in series [1] it was 14.4 µM.

For `Cc1cc(C)c2c(n1)sc1c(N3CCN(Cc4ccccc4Cl)CC3)ncnc12`, on ABCG2 (BCRP), the inhibition at 2 h, 10 µM is ≥ 20%. At ABCB1 (P-gp), the inhibition at 1 min, 10 µM is ≥ 20%. In addition, the IC50 in series [4] was 2.81 µM; in series [1], 8.68 µM.

Consider `CCCc1cc(N2CCN(CCOc3cccc4ccccc34)CC2)n2nc3nc(C)cc(C)c3c2n1`, for which, on ABCG2 (BCRP), the inhibition at 2 h, 10 µM was ≥ 20%. Also, on ABCB1 (P-gp), the inhibition at 1 min, 10 µM is ≥ 20%. Moreover, the IC50 in series [4] was 14.5 µM; in series [1], 11.8 µM.

As for `Fc1ccccc1N1CCN(Cc2csc(-c3ccc4c(c3)OCO4)n2)CC1`, the inhibition at 2 h, 10 µM on ABCG2 (BCRP) is ≥ 20%. For the same molecule, the inhibition at 1 min, 10 µM on ABCB1 (P-gp) was ≥ 20%. The IC50 in series [4] is 15.4 µM; in series [1], 11.2 µM.

For `O=C(c1cc(-c2cccnc2)nc2ccccc12)N1CCN(Cc2cccs2)CC1`, the inhibition at 2 h, 10 µM at ABCG2 (BCRP) was ≥ 20%. Also, the values for the IC50 in series [3], in series [4] and in series [1] were 39.3 µM, 27.8 µM and 16 µM, respectively. Moreover, the inhibition at 1 min, 10 µM at ABCC1 (MRP1) and on ABCB1 (P-gp) was ≥ 20% throughout.

`O=C(c1ccc2c(c1)OCCO2)C1CCN(C(=O)c2ccc(-n3cccn3)cc2)CC1`: the inhibition at 2 h, 10 µM at ABCG2 (BCRP) is ≥ 20%. Moreover, the IC50 in series [1] amounted to 10.4 µM.

Regarding `Cc1ccccc1-n1c(SCC(=O)N2CCN(Cc3ccccc3)CC2)nnc1-c1cccnc1`, at ABCB1 (P-gp), the inhibition at 1 min, 10 µM is ≥ 20%. In addition, the IC50 in series [4] was 15.6 µM.

Take `C[C@@]1(C(=O)Nc2ccc(F)nc2)CCCN1c1nc(Nc2cc(C3CC3)n[nH]2)c2cccn2n1` [BMS-754807]: the inhibition at 2 h, 10 µM on ABCG2 (BCRP) was ≥ 20%. The IC50 in series [3] is 36.3 µM; in series [4], 17.7 µM; in series [1] it was 10.2 µM. In addition, the inhibition at 1 min, 10 µM on ABCC1 (MRP1) and at ABCB1 (P-gp) was ≥ 20% in each case.

A word on the inhibition: it is the share of the control response that was lost under treatment. As a reminder, the IC50 is the concentration that gives 50% inhibition.
